We go through 4 molecules from the M2OR odorant receptor database.

Conditions in all cases: stereoisomer not certain
For experiment [1], the target named is T1, UniProt Q8VG27.
T1 sequence (whole entry): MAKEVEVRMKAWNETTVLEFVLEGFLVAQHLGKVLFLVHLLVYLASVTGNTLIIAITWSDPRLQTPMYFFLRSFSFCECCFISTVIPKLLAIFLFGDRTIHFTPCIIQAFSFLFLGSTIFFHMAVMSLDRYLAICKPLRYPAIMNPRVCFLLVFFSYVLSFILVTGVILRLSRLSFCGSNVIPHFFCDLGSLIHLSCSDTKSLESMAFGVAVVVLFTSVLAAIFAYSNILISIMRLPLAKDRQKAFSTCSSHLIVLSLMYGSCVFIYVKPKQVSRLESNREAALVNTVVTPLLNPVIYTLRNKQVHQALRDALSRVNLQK
In a few lines:
(§1)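 Assay methods differ from source to source, frequently being transient luciferase assays in mammalian cell lines. For each receptor–molecule pair, the label responsive (active) applies when the original authors judged the measured signal statistically different from baseline, and non-responsive (inactive) applies otherwise.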

The target of experiment [2] is T2, UniProt Q8VG49.
T2 sequence (whole entry): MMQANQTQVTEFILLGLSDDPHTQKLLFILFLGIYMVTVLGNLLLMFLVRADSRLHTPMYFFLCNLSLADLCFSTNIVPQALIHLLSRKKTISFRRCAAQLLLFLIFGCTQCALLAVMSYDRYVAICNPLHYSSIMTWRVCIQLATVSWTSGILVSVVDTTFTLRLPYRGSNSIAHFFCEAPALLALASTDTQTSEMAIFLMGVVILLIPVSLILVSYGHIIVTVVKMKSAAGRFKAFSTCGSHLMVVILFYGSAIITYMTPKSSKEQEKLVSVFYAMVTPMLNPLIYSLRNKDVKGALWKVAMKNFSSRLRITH
Summed up: as §1

For experiment [3], the target named is T3, UniProt Q8VG53.
T3 sequence (whole entry): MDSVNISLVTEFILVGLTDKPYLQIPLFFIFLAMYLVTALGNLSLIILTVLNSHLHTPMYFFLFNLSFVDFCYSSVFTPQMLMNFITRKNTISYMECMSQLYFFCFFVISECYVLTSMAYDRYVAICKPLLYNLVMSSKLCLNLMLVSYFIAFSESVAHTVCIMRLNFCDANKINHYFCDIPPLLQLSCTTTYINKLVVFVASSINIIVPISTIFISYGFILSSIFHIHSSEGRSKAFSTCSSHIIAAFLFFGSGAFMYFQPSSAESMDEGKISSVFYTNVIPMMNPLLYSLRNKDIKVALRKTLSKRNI
Summed up: as §1

Experiment [4] addresses T4, UniProt Q8VG64.
T4 sequence (whole entry): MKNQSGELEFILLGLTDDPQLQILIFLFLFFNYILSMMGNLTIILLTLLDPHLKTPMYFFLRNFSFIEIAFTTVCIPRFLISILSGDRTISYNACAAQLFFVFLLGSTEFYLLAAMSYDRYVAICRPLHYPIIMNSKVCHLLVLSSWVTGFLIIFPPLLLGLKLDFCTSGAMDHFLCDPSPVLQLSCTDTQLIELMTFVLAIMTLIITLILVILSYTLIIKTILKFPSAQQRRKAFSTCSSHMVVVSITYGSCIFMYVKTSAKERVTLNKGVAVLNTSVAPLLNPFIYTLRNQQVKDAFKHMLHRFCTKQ
In a few lines: as §1

Experiment [5] addresses T5, UniProt Q8VG77.
T5 sequence (whole entry): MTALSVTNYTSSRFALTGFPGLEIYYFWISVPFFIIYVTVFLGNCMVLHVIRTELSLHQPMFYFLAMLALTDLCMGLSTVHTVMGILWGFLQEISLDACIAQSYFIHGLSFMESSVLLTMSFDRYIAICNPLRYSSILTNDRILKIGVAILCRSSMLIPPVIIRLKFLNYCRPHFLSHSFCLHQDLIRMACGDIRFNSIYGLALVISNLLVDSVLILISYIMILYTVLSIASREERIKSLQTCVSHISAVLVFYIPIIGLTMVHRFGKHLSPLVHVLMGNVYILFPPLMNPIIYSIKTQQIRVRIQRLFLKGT
In a few lines:
as §1

Experiment [6] deals with T6, UniProt Q8VG96.
T6 sequence (whole entry): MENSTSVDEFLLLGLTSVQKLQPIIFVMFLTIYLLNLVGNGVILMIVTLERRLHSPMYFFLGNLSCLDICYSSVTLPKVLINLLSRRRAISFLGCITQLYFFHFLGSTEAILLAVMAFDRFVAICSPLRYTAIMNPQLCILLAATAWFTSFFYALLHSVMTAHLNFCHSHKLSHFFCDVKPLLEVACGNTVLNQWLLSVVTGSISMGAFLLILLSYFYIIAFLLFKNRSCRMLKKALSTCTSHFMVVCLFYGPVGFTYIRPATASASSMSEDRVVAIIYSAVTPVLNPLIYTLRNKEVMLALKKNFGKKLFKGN
Summed up:
as §1

In experiment [7] the target is T7, UniProt Q8VGB9.
T7 sequence (whole entry): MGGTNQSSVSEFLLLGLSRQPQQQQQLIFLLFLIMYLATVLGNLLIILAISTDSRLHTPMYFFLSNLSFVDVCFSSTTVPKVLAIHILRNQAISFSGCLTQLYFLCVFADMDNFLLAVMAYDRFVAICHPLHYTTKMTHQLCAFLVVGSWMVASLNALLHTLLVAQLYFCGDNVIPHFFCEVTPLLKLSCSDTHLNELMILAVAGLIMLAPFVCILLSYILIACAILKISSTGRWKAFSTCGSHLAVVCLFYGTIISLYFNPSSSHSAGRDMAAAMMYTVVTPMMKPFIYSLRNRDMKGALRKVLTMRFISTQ
In a few lines: as §1

The target in experiment [8] is T8, UniProt Q8VGC6.
T8 sequence (whole entry): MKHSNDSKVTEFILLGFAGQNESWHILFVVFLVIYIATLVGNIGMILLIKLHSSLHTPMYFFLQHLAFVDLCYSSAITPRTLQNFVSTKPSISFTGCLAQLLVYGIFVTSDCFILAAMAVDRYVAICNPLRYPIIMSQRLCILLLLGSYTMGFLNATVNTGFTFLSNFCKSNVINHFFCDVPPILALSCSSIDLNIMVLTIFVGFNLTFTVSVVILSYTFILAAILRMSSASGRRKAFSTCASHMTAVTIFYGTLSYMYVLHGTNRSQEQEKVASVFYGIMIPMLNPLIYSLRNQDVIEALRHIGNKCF
In a few lines: as §1

In experiment [9] the target is T9, UniProt Q8VGD7.
T9 sequence (whole entry): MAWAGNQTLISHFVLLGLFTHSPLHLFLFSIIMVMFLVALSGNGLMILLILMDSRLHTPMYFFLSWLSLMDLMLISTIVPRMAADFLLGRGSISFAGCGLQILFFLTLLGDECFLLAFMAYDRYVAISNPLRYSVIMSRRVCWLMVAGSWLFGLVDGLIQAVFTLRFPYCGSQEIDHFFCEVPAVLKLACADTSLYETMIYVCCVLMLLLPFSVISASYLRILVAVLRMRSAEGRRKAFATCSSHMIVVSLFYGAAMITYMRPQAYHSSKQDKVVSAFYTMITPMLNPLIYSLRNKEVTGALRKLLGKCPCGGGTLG
Summed up: as §1

In experiment [10] the target is T10, UniProt Q8VGH1.
T10 sequence (whole entry): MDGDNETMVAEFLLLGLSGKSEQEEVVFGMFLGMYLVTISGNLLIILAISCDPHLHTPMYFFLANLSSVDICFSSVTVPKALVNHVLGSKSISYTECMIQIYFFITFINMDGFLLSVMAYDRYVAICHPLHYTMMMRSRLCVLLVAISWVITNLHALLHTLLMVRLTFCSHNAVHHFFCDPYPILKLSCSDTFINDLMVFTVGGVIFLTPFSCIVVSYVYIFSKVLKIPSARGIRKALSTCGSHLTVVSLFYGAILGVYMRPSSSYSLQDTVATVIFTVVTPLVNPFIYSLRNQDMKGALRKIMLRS
Summed up:
as §1

Experiment [11] addresses T11, UniProt Q8VGJ1.
T11 sequence (whole entry): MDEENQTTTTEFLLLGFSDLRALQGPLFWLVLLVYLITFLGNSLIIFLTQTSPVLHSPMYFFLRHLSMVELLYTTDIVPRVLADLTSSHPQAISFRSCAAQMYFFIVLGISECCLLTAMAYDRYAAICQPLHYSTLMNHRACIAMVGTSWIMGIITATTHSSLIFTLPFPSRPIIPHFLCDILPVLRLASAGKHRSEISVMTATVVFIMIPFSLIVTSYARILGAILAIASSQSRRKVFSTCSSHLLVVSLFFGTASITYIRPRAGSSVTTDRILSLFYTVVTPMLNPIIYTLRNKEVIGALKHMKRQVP
In a few lines: as §1

Experiment [12] addresses T12, UniProt Q8VGJ3.
T12 sequence (whole entry): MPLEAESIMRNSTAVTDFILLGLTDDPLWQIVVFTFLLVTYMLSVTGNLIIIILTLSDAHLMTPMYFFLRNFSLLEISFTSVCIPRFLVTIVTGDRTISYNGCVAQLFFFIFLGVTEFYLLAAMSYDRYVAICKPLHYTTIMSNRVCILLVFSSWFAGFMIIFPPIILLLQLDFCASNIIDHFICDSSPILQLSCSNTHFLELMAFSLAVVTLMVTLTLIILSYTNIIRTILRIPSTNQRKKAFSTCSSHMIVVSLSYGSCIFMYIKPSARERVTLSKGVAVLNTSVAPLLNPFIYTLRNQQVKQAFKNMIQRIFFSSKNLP
In a few lines:
as §1

Experiment [13] deals with T13, UniProt Q8VGJ5.
T13 sequence (whole entry): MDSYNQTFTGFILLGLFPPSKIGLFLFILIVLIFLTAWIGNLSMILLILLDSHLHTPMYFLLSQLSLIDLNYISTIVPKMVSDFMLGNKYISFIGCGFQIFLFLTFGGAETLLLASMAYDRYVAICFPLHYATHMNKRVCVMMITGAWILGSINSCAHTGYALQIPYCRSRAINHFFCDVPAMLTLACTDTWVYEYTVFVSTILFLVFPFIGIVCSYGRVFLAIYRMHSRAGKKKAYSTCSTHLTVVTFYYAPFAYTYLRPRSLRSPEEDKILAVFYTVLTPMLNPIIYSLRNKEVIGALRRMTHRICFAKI
In a few lines: as §1

Experiment [14] addresses T14, UniProt Q8VGL0.
T14 sequence (whole entry): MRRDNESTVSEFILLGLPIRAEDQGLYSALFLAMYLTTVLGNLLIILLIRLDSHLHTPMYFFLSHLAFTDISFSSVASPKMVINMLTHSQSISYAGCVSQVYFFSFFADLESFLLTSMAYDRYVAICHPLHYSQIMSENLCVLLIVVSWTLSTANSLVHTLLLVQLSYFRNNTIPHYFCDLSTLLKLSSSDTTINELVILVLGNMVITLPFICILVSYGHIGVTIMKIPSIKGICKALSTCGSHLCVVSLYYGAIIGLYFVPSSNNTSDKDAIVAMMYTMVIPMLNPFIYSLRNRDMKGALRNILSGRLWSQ
Summed up:
as §1

In experiment [15] the target is T15, UniProt Q8VGL7.
T15 sequence (whole entry): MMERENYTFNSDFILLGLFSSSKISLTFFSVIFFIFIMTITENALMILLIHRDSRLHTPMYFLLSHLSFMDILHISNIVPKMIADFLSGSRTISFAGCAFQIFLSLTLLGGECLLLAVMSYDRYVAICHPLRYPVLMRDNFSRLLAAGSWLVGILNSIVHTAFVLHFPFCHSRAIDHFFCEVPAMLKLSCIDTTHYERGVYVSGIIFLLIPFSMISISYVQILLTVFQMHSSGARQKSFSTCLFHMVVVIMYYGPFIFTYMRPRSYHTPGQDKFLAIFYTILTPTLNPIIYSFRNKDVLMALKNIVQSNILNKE
In a few lines: as §1

Turning to `CCCCC(C)=O`, the “odorant receptor agonist call” value in experiment [1], in experiment [2], in [3], in [4], in [5] and in experiment [6] was “inactive” each time. For the same molecule, the “odorant receptor agonist call” value in experiment [8], in [9], in experiment [10], in experiment [11], in experiment [12] and in experiment [14] was “inactive” each time. The “odorant receptor agonist call” value in [15] was “inactive”. The “odorant receptor agonist call” value in experiment [7] and in experiment [13] was “active” throughout.
On to `c1ccccc1`, for which the “odorant receptor agonist call” value in experiment [1], in experiment [2], in experiment [3], in [4], in experiment [5] and in [6] was “inactive” each time. Further, the “odorant receptor agonist call” value in experiment [7], in [8], in experiment [9], in [10], in experiment [11] and in experiment [12] was “inactive” in each case. In addition, the “odorant receptor agonist call” value in [13], in experiment [14] and in [15] was “inactive” throughout.
On to `CCCCCC(=O)CC`, for which the “odorant receptor agonist call” value in experiment [1], in [2], in experiment [3], in experiment [4], in [5] and in [6] was “inactive” in each case. In addition, the “odorant receptor agonist call” value in [7], in experiment [9], in experiment [10], in experiment [11], in experiment [12] and in experiment [14] was “inactive” throughout. In addition, the “odorant receptor agonist call” value in experiment [15] is “inactive”. Moreover, the “odorant receptor agonist call” value in experiment [8] and in experiment [13] was “active” each time.
As for `CC(C)=CCCC(C)=CCO`, the “odorant receptor agonist call” value in experiment [1], in experiment [2], in experiment [3], in [4], in [5] and in experiment [6] was “inactive” each time. The “odorant receptor agonist call” value in [7], in [9], in experiment [10], in experiment [11], in [12] and in experiment [13] was “inactive” in each case. The “odorant receptor agonist call” value in experiment [14] and in experiment [15] was “inactive” in each case. In experiment [8], the “odorant receptor agonist call” value is “active”.
